# Rin1-Abl PPI inh: blocks binding of human Rin1 to Abl. P00519+Q13671. TR-FRET Rin1/Abl binding, biochemical. inhibition, % at 7.35 µM. 0.4% of 360,000 active; in the data active means inhibition above about 5%, passing the limit was not always enough
# UBC13 polyUb: human UBC13 polyubiquitination inhibition; P61088; UBC13 polyubiquitin chain formation, TR-FRET; inhibition, % at 20 µM; 0.47% of 330,000 active; in the data active means inhibition above about 45%, passing the limit was not always enough; inconclusive means no clear call, values can overlap the other calls
# SUMO HTRF inh: SUMOylation inhibition; 0.36% of 290,000 active; inhibition, % at 35 µM; P63279; HTRF SUMOylation assay, SAE1/SAE2 + UBC9, in vitro; in the data active means inhibition above about 50%, passing the limit was not always enough; inconclusive means no clear call, values can overlap the other calls
# Target sequence (P63279 whole entry, looked up): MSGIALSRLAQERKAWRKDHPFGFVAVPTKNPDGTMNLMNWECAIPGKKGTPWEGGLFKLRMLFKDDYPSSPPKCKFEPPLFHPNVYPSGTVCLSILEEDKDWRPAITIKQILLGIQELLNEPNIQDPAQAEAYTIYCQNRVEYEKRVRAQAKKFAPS
# PREPL inhibitor: inhibitors of human prolyl oligopeptidase-like enzyme PREPL; Q4J6C6; recombinant PREPL, fluorescence polarization activity-based probe; inhibition, % at 5.96 µM; 0.68% of 320,000 active; in the data active means inhibition above about 43%;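 further: 0% = enzyme with DMSO and 100% = wells lacking enzyme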
# ALR H2O2 inh: human ALR oxidase inhibition via reduced H2O2. AID 485317. 3.8% of 290,000 active. inhibition, % (test concentration not listed). P55789. purified ALR, DTT oxidation, H2O2 HRP-luminol luminescence;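 active means mean replicate inhibition above about 79%, with every replicate also reaching it, limit read from the data; inconclusive means only one of the two criteria met; inactive means mean below limit and not every replicate reaching it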
# RBBP9 inhibitor: inhibitors of human serine hydrolase RBBP9; 0.2% of 220,000 active; recombinant RBBP9, FP-Rh probe fluorescence polarization; inhibition, % at 7.94 µM; O75884; AID 1515;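 active means inhibition above the campaign mean of all tested compounds plus 3 SD, cut at about 14% in these data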;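 further: plate controls were DMSO wells with RBBP9 for no effect and wells lacking RBBP9 protein for full effect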
# Target sequence (O75884 whole entry, looked up): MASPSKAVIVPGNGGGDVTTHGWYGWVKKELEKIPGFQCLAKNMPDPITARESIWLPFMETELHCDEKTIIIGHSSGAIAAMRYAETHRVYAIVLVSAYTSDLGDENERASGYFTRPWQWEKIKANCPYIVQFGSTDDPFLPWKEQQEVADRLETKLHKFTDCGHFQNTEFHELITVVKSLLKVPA
#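 Measured by – fluorescence polarization · Test system – RBBP9 protein · Input – 2.5 µM RBBP9 dispensing solution, before mixing · Measure – percent inhibition from mP, scaled between DMSO and no-protein wells · Benchmarks – DMSO-treated enzyme wells and wells lacking RBBP9 · Times – preincubation 30 min plus labeling 45 min at 25 °C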
# * = called active by the depositor; ? = inconclusive; · = no result given. In the library only some 4.3% were active in any assay of this set; here they are far more common.
SMILES,Rin1-Abl PPI inh,UBC13 polyUb,SUMO HTRF inh,PREPL inhibitor,ALR H2O2 inh,RBBP9 inhibitor
CCCCCCCNc1cccc(C)c1,0.0,2.5,7.8,-1.9,-6.3,-8.2
O=c1c2c3c(sc2[nH]c(=S)n1Cc1ccco1)CCC3,-9.0,29.5,41.2,-1.6,93.5*,-7.8
CCCOc1ccc(-c2nc(=S)[nH][nH]2)cc1,1.6,9.6,5.3,0.3,98.6*,-8.0
O=C(NCc1ccccn1)C1(C(F)(F)F)C/C(=C\CCO)CCCO1 (centres undefined),0.8,3.2,·,16.7,-4.7,·
COC(=O)[C@@]1(C)[C@H]2C(=O)N(Cc3ccccc3)C(=O)[C@H]2[C@H]2CN(C)C(=NC3CCCCC3)N21,-3.2,·,·,·,·,·
CCCCNC(=O)CC1N=C2c3ccccc3N=C(SCC(=O)Nc3ccccc3OC)N2C1=O (centres undefined),-3.0,1.0,26.3,-11.3,-3.1,-8.6
Cc1cc(=O)oc2cc(O)cc(OCc3ccccc3)c12,-0.8,·,·,·,·,·
Cc1noc(C)c1NC(=O)Nc1cccc2c1O[C@H](CN(C)C(=O)NC1CCCCC1)[C@@H](C)CN([C@H](C)CO)C2=O,2.4,17.1,·,13.8,-3.8,·
COc1cccc(N2CCN(C(=O)CCSCc3ccccc3F)CC2)c1,-0.2,-5.0,4.1,15.1,97.0*,-9.6
COC(=O)CSc1nc(Cc2ccccc2)nc2ccccc12,0.2,16.3,-30.9,-7.4,?,-3.4
O=C(Nc1ccccc1)O[C@@H]1C[C@H]2CCC(=O)N3CC[C@@H](C1)[C@@H]23,·,-2.9,19.3,12.2,-0.2,·
Cc1cc(C(=O)C(=O)NC(C)C)c(C)n1-c1ccc([N+](=O)[O-])cc1,-3.2,3.0,9.8,7.9,-12.6,0.8
O=C(O)c1ccccc1/C=N/NC(=O)c1cc(-c2ccco2)nc2ccccc12,2.0,21.6,78.3*,6.1,-1.4,-6.1
Cc1ccc(S(=O)(=O)N2CCCCC2)cc1C(=O)N(CCc1ccccc1)Cc1ccccc1,1.7,-9.6,·,16.8,·,·
Cc1cc(N2CCOCC2)nc2ccc(NC(=O)CCC(=O)N3CCN(c4ccccc4)CC3)cc12,1.7,-5.6,12.0,19.1,29.6,·
CCOC(=O)Oc1ccc2c(=O)c(Oc3cccc(C)c3)coc2c1,-2.6,9.5,12.6,65.3*,95.9*,-4.2
Clc1cccc(/C=N/Nc2ncnc3ccccc23)c1,3.9,-2.8,7.0,40.0,9.2,-3.2
CC1Sc2ccc(C(=O)Nc3ccc(S(=O)(=O)N(C)C)cc3)cc2NC1=O (centres undefined),3.2,3.1,·,1.4,98.2*,·
COc1ccc(C/C(C)=N/NC(=S)Nc2ccccc2)cc1,0.1,-2.1,7.1,4.6,81.6*,-0.5
N#CCC(=O)Nc1ccc(C(=O)NCCc2c[nH]c3ccccc23)cc1,-5.1,5.7,-14.8,-5.0,98.5*,·
Cc1nc(Nc2ccc(O)cc2)c2c3c(sc2n1)CCCC3,-2.7,6.7,-3.3,5.3,98.3*,-3.2
Cc1cc(Cl)ccc1OCCCC(=O)NO,-0.4,9.1,3.0,6.0,99.1*,-2.0
CCOC(=O)Nc1nc2ccc(Cn3cccc3)cc2[nH]1,1.2,·,·,·,·,·
CCOc1cc(/C=C2\NC(=S)N(C)C2=O)ccc1OCc1ccc(C(=O)O)cc1,0.8,-8.3,21.1,12.7,88.8*,·
O=C(O)CCn1cc(/C=C2/NC(=S)N(c3ccccc3)C2=O)c(-c2ccccc2)n1,-0.6,-10.7,0.2,-11.6,97.0*,-3.2
SMILES,Rin1-Abl PPI inh,UBC13 polyUb,SUMO HTRF inh,PREPL inhibitor,ALR H2O2 inh,RBBP9 inhibitor
CC[n+]1ccccc1/C=C/c1ccc(N(C)C)cc1,-23.1,·,-7.1,·,·,-0.6
NS(=O)(=O)c1ccc(Nc2nc(-c3ccc(O)cc3)cs2)cc1,-4.4,5.7,19.9,10.7,?,-1.1
O=C(NCc1ccc2c(c1)OCO2)c1nc(S(=O)(=O)Cc2ccccc2)ncc1Cl,3.0,39.2,22.3,12.7,98.5*,·
CCCN1C(=O)c2ccccc2NC1c1ccc(O)c(OCC)c1 (centres undefined),1.3,15.7,8.4,-11.7,86.0*,·
CCOC(=O)C(C(=O)OCC)c1cc(Br)c2noc3c2c1C(=O)c1ccccc1-3,1.9,-110.0,87.1*,23.3,·,-4.4
CC(C)OC(=O)CSc1nc(Cc2ccccc2)nc2ccccc12,-0.1,20.7,-19.1,-0.3,86.2*,-6.3
c1ccc(-c2noc(CSc3nc4ccccc4o3)n2)cc1,-3.7,4.6,-6.4,1.0,86.3*,0.5
